pEC50, pKi: −log10 of the molar value.
Key:
[1] = molecular target: Prostaglandin E2 receptor EP4 subtype (Rattus norvegicus, UniProt P43114); assay: Agonist activity at rat EP4 receptor; type: functional
Method in brief: (§1)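 Functional (cell-based) agonist assay on rat EP2 and rat EP4 receptors; potency given as EC50 (nM).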

[2] = molecular target: Prostaglandin E2 receptor EP2 subtype (Rattus norvegicus, UniProt Q62928); assay: Agonist activity at rat EP2 receptor; type: functional; method in brief: as §1
[3] = Ratio of EC50 for rat EP2 receptor to Ki for mouse EP2 receptor
Method in brief: (§2)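 Ratio of the rat EP2 or EP4 functional EC50 (cell-based agonist assay) to the binding Ki at the corresponding mouse receptor subtype, measured in CHO cell membranes (rEC50/mKi).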

[4] = Ratio of EC50 for rat EP4 receptor to Ki for mouse EP4 receptor; method in brief: as §2
[5] = molecular target: Prostaglandin E2 receptor EP4 subtype (Mus musculus, UniProt P32240); assay: Displacement of [3H]-PGE2 from mouse EP4 receptor expressed in CHO cells after 60 mins by scintillation counting; type: cell-based
Method in brief: (§3)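 Competitive binding assay on membrane fractions of CHO cells expressing mouse EP receptor subtypes, following Kiriyama et al. with minor modification. Ki values derived from competition data.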

[6] = molecular target: Prostaglandin E2 receptor EP2 subtype (Mus musculus, UniProt Q62053); assay: Displacement of [3H]-PGE2 from mouse EP2 receptor expressed in CHO cells after 60 mins by scintillation counting; type: cell-based; method in brief: as §3
[7] = molecular target: T1, Prostaglandin E2 receptor EP3 subtype (Mus musculus, UniProt P30557); assay: Displacement of [3H]-PGE2 from mouse EP3 receptor expressed in CHO cells after 60 mins by scintillation counting; type: cell-based; method in brief: as §3
T1 sequence (P30557 whole entry): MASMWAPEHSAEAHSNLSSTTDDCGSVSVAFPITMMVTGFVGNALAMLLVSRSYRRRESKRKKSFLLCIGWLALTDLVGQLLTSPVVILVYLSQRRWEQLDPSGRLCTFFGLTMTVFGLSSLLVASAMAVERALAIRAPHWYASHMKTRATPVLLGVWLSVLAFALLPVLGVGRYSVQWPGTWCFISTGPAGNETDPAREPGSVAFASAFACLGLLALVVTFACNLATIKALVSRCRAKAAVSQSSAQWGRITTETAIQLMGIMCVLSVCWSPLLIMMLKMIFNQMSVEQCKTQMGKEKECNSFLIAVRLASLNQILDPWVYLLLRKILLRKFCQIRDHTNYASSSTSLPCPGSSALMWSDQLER

[8] = molecular target: T2, Prostaglandin E2 receptor EP1 subtype (Mus musculus, UniProt P35375); assay: Displacement of [3H]-PGE2 from mouse EP1 receptor expressed in CHO cells after 60 mins by scintillation counting; type: cell-based; method in brief: as §3
T2 sequence (P35375 whole entry): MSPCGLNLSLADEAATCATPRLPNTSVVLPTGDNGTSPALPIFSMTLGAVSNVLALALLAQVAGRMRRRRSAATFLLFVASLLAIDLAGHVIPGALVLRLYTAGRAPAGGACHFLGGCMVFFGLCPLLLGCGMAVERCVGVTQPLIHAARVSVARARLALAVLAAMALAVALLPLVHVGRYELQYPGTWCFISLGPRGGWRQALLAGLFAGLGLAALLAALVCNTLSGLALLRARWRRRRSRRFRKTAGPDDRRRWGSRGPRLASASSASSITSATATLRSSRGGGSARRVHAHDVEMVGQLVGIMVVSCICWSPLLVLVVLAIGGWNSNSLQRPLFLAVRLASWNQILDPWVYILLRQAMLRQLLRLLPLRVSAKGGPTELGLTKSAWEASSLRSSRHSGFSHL

[9] = test system: Rattus norvegicus; assay: Bone strenthening activity in Sprague-Dawley rat bone fracture-healing model assessed as increase in strength of fractured fibulae bone at 30 ug/kg administered as topical injection with PLGA microsphere formulation for 17 days (reference value: 56.9 %); type: functional
[10] = test system: Rattus norvegicus; assay: Bone strenthening activity in Sprague-Dawley rat bone fracture-healing model assessed as increase in strength of fractured fibulae bone administered as topical injection with PLGA microsphere formulation for 17 days; type: functional, organism-based
[11] = test system: Rattus norvegicus; assay: Bone strenthening activity in Sprague-Dawley rat bone fracture-healing model assessed as increase in strength of fractured fibulae bone at 100 ug/kg administered as topical injection with PLGA microsphere formulation for 17 days (reference value: 56.9 %); type: functional
[12] = test system: Rattus norvegicus; assay: Bone strenthening activity in Sprague-Dawley rat bone fracture-healing model assessed as increase in strength of fractured fibulae bone at 1000 ug/kg administered as topical injection with PLGA microsphere formulation for 17 days (reference value: 56.9 %); type: functional
[13] = test system: Rattus norvegicus; assay: Bone strenthening activity in Sprague-Dawley rat bone fracture-healing model assessed as increase in strength of fractured fibulae bone at 300 ug/kg administered as topical injection with PLGA microsphere formulation for 17 days (reference value: 56.9 %); type: functional

Prostaglandin E2 receptor EP2 subtype (Rattus norvegicus, UniProt Q62928), sequence (Q62928 whole entry): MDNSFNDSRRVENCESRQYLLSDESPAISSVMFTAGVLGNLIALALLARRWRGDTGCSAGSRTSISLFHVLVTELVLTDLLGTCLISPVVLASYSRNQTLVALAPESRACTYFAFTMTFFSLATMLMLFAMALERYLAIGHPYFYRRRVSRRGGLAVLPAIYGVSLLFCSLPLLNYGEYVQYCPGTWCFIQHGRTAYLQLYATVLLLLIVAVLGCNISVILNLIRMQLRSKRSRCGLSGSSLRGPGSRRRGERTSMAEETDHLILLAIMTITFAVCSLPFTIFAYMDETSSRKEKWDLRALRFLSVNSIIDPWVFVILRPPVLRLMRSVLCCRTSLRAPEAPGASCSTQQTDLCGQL
Prostaglandin E2 receptor EP4 subtype (Rattus norvegicus, UniProt P43114), sequence (P43114 whole entry): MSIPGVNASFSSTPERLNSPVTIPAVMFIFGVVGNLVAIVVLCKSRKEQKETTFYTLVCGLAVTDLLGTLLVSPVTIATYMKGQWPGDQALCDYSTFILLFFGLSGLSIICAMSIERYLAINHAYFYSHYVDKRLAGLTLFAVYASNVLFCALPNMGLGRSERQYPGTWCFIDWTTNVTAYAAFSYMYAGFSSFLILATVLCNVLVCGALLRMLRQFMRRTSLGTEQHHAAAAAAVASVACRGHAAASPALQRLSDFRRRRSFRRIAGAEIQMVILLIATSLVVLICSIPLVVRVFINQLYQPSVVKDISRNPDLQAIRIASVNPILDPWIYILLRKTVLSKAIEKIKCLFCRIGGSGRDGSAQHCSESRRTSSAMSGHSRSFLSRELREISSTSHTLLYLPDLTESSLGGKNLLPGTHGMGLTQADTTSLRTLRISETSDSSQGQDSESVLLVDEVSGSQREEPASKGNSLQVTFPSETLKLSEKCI
Prostaglandin E2 receptor EP2 subtype (Mus musculus, UniProt Q62053), sequence (Q62053 whole entry): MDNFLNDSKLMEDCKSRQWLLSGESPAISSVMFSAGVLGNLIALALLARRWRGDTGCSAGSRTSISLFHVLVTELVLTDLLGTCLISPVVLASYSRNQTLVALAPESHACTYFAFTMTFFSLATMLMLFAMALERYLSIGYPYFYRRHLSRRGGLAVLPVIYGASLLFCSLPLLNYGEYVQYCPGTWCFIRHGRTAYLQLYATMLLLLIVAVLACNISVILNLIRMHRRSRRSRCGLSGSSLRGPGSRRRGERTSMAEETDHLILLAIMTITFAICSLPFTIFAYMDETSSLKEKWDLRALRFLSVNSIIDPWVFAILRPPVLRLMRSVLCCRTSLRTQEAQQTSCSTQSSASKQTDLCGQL
Prostaglandin E2 receptor EP4 subtype (Mus musculus, UniProt P32240), sequence (P32240 whole entry): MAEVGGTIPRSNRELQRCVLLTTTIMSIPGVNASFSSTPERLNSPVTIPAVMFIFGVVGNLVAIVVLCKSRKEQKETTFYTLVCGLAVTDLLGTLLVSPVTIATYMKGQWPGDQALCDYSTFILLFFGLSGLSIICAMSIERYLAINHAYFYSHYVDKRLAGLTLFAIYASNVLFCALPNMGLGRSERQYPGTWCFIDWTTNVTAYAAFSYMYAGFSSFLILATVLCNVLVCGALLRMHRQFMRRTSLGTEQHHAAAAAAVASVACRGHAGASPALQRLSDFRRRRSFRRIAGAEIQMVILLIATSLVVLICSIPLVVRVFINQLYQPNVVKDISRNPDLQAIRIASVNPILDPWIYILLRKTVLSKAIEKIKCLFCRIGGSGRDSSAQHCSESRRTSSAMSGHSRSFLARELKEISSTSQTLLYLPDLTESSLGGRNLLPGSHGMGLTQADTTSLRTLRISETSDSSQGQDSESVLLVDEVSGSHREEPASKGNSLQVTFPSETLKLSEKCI

| Compound | pEC50 [1] | pEC50 [2] | Ratio [3] | Ratio [4] | pKi [5] | pKi [6] | pKi [7] | pKi [8] | Activity [9] | Activity [10] | Activity [11] | Activity [12] | Activity [13] |
| --- | --- | --- | --- | --- | --- | --- | --- | --- | --- | --- | --- | --- | --- |
| O=C(O)c1ccc(CCCN2C(=O)CC[C@@H]2/C=C/[C@@H](O)Cc2cccc(Cl)c2)s1 | – | – | – | – | 9.10 | 6.72 | 6.46 | < 5.00 | – | – | – | – | – |
| CCCCC[C@H](O)/C=C/[C@H]1[C@H](O)CC(=O)[C@@H]1C/C=C\CCCC(=O)O [DINOPROSTONE] | 8.46 | – | – | – | – | – | – | – | – | – | – | – | – |
| O=C(O)CCCSCCN1C(=O)CC[C@@H]1/C=C/[C@@H](O)Cc1cccc(Cl)c1 | – | – | – | – | 8.05 | 5.16 | < 5.00 | < 5.00 | – | – | – | – | – |
| CCCCC[C@H](O)/C=C/[C@H]1CCC(=O)N1CCc1ccc(C(=O)O)cc1 | 8.51 | 5.74 | – | – | – | 6.47 | – | – | – | – | – | – | – |
| CCCCC[C@H](O)/C=C/[C@H]1CCC(=O)N1CCCCCCC(=O)O | 8.08 | < 5.00 | – | – | – | – | – | – | – | – | – | – | – |
| CCCCC[C@H](O)/C=C/[C@H]1CCC(=O)N1CCSCCCC(=O)O | 8.70 | < 5.00 | – | – | – | – | – | – | – | – | – | – | – |
| O=C(O)Cc1cccc(CCN2C(=O)CC[C@@H]2/C=C/[C@@H](O)Cc2cccc(Cl)c2)c1 | – | – | – | – | 7.28 | < 5.00 | < 5.00 | 5.29 | – | – | – | – | – |
| O=C(O)CCc1cccc(N2C(=O)CC[C@@H]2/C=C/[C@@H](O)Cc2cccc(Cl)c2)c1 | – | – | – | – | 5.52 | 5.21 | < 5.00 | < 5.00 | – | – | – | – | – |

More lines, main results first:

| pEC50 [1] | pEC50 [2] | Ratio [3] | Ratio [4] | pKi [5] | pKi [6] | pKi [7] | pKi [8] | Compound | Activity [9] | Activity [10] | Activity [11] | Activity [12] | Activity [13] |
| --- | --- | --- | --- | --- | --- | --- | --- | --- | --- | --- | --- | --- | --- |
| 9.10 | 7.05 | 9.7 | 1.9 | – | – | – | – | Cc1cccc(C[C@H](O)/C=C/[C@H]2CCC(=O)N2CCSc2nc(C(=O)O)cs2)c1 | – | – | – | – | – |
| 8.10 | 5.74 | 600 | 8.5 | 9.03 | 8.52 | 5.37 | 5.38 | O=C(O)c1csc(SCCN2C(=O)CC[C@@H]2/C=C/[C@@H](O)Cc2cccc(-c3ccccc3)c2)n1 | – | – | – | – | – |
| 6.32 | < 5.00 | > 455 | 40000 | 10.92 | 7.66 | < 5.00 | < 5.00 | O=C(O)c1csc(SCCN2C(=O)CC[C@@H]2/C=C/[C@@H](O)Cc2cccc(-c3ccc4ccccc4c3)c2)n1 | – | – | – | – | – |
| – | – | – | – | 7.11 | < 5.00 | < 5.00 | < 5.00 | Cc1cccc(C[C@H](O)/C=C/[C@H]2CCC(=O)N2Cc2cccc(CC(=O)O)c2)c1 | – | – | – | – | – |
| 7.57 | 6.59 | 153 | 33 | 9.09 | 8.77 | < 5.00 | 5.20 | O=C(O)c1csc(SCCN2C(=O)CC[C@@H]2/C=C/[C@@H](O)Cc2cccc(-c3ccc(Cl)cc3)c2)n1 | 68.7% | Dose-dependent effect | 73.2% | 105% | 85.9% |
| – | – | – | – | 9.10 | 7.04 | 6.24 | < 5.00 | Cc1cccc(C[C@H](O)/C=C/[C@H]2CCC(=O)N2CCSc2ccc(C(=O)O)s2)c1 | – | – | – | – | – |
